# Screens deposited in PubChem by several laboratories.
# Pemphigus Ab inh: human desmoglein-3 autoantibody binding inhibition; P32926; binding (percent of control), % at 10 µM; AID 588358; DSG3-coupled beads, scFv-anti-DSG3-GFP binding, flow cytometry; active compounds read low; 310,000 compounds, 0.48% hits;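 active = binding more than 3 SD below its plate's average and above zero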;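 note: hits lower antibody fragment binding to DSG3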
# Scp-1 inhibitor: inhibitors of human Scp-1 phosphatase; Q9GZU7; Recombinant Scp1, phosphopeptide, malachite green phosphate absorbance; inhibition, % at 20 µM; 340,000 compounds, 0.88% hits; AID 493091;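 active = inhibition above about 50% at 20 µM, limit read from the data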;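 note: plate controls were DMSO wells with enzyme for no effect and wells lacking enzyme for full effect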
#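 Material – SCP-1 phosphatase catalytic domain, residues 76-261 · Buffer or medium – Acidic Tris acetate buffer with magnesium and detergent · Also added – Phospho 17-mer peptide substrate · Compound – single 20 µM dose, 1% DMSO · Times – 45 min room-temperature reaction, 5 min colour, 30 min stabiliser · Technique – Phosphate-binding colour reagent, absorbance read at 630 nm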
# STEP block: STEP (human) phosphatase inhibition. P54829. recombinant STEP, OMFP fluorogenic substrate, fluorescence. inhibition, % at 20 µM. 360,000 compounds, 0.25% hits;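 active = inhibition at 20 µM, scaled per plate between control wells, above about 37%, limit read from the data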;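 note: 0% = DMSO with enzyme and substrate and 100% = substrate only without enzyme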
# Target sequence (P54829 whole entry, looked up): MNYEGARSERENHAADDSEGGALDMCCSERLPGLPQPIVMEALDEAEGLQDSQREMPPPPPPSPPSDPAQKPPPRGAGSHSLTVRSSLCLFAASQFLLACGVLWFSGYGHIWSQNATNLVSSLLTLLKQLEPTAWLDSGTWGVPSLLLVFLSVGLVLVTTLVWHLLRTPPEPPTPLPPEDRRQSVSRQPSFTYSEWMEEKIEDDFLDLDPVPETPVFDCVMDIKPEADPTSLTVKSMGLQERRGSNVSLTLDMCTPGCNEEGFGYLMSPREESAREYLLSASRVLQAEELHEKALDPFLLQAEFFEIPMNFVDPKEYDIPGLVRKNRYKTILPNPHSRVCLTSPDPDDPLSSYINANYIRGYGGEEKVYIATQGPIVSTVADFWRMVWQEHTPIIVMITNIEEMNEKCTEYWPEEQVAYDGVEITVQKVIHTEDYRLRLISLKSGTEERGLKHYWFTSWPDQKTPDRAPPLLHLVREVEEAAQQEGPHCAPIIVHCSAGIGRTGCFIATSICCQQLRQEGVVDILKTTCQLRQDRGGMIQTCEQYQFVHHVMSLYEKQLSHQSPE
#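 Also added – OMFP at 25 µM · Test system – STEP tyrosine phosphatase · Technique – FITC-channel fluorescence of OMFP product · Schedule – 20 min at room temperature, dark · Evaluation – control-normalized % inhibition with plate pattern correction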
# LMPTP block: blocks human LMPTP phosphatase. P24666. 360,000 compounds, 0.22% hits. inhibition, % at 20 µM. AID 651560. recombinant LMPTP-A, OMFP fluorogenic substrate, fluorescence intensity;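 active = compounds that cut the enzyme signal by at least half of the control window in the single-dose screen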;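 note: plate controls were DMSO wells with enzyme plus substrate for no effect and substrate without enzyme for full effect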
#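 Material: LMPTP-A; amount: 0.625 nM enzyme; doses: single 20 µM dose; times: reaction 50 min, room temperature, dark; technique: fluorescence intensity of OMFP turnover product; benchmarks: no-enzyme and uninhibited controls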
# SUMO1 PPI mod: alters human SUMO1 binding to SIM partners. inhibition, % at 20 µM. P63165. AID 602429. 360,000 compounds, 0.33% hits. SUMO1 binding to a labelled peptide, TR-FRET, 1 h; in the data active = inhibition above about 37%
# Target sequence (P63165 whole entry, looked up): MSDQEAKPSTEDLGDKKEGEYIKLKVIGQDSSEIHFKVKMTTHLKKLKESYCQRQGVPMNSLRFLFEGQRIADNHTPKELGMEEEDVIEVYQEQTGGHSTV
# Scp-1 conf: confirmation of human Scp-1 phosphatase inhibitors. inhibition, % at 20 µM. recombinant SCP-1 catalytic domain, phosphate release, malachite green absorbance. shares compounds with Scp-1 inhibitor. 2,500 compounds, 61% hits;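 note: plate controls were DMSO with enzyme for no effect and buffer wells lacking enzyme for full effect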
# MG interference: colorimetric interference in Scp-1 counter-screen; shares compounds with Scp-1 inhibitor; Colorimetric interference counterscreen, malachite green absorbance 630 nm; apparent inhibition (interference), % at 20 µM; 2,500 tested, under 10 active; AID 540313;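 note: compounds added after enzyme reaction finished so only phosphate colour detection is probed; plate controls were DMSO wells with completed Scp-1 reaction for no effect and substrate wells lacking enzyme for full effect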
# Scp-1 Tm shift: binds human Scp-1, shifting its melting temperature; Recombinant SCP1, Sypro Orange thermal shift Tm; thermal shift relative to vanadate control, % at 40 µM; 1,500 compounds, 25% hits; shares compounds with Scp-1 inhibitor;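 active = substances whose mean melting-temperature shift, as a percentage of the reference inhibitor's shift, reaches about 5.3%, limit read from the data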;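 note: 0% = Tm of DMSO wells and 100% = Tm with sodium orthovanadate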
# * = called active by the depositor; nt = no result shown. Sampled rows, rich in hits. Any-hit rate of the full collection: about 1.7%.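 Rule for the calls, unless noted: active = inhibition of at least 30% at 20 µM; inactive = the rest.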
SMILES,Pemphigus Ab inh,Scp-1 inhibitor,STEP block,LMPTP block,SUMO1 PPI mod,Scp-1 conf,MG interference,Scp-1 Tm shift
COc1cc2c(cc1NC(=O)CSc1nc3ccccc3[nH]1)oc1ccccc12,95,72*,24,9,3,42*,1,-18
O=C(COC(=O)CCOc1ccccc1)NCc1ccco1,108,102*,0,6,2,58*,-14,-1
COC(=O)c1ccc(/C=N/NC(=O)C2CC(=O)N(c3ccc(OC)cc3)C2)cc1 (stereo not given),101,11,0,-1,-12,nt,nt,nt
O=C(CN1C(=O)C(=O)N(Cc2ccco2)C1=O)Nc1ccc(F)c(F)c1F,nt,1,-1,0,-2,nt,nt,nt
O=C(CSc1nc2ncccc2[nH]1)NCc1ccco1,100,11,2,-1,1,nt,nt,nt
O=C(COC(=O)C1CCN(S(=O)(=O)c2cc([N+](=O)[O-])ccc2Cl)CC1)Nc1ncc(Cl)cc1Cl,92,68*,22,10,11,58*,-10,14*
Cc1ccc(-n2ncc3c2CC(C)(C)CC3NC(=O)c2c(C)noc2C)cc1 (stereo not given),nt,7,-2,0,-3,nt,nt,nt
Nc1nc(=O)n(C2CC(O)C(CO)O2)cc1F (stereo not given),94,0,0,0,-2,-3,-8,nt
CSc1ccccc1NC(=O)c1noc2c1CCC2,102,63*,5,9,6,67*,-13,3
O=C(c1ccc(CSc2nc3ccncc3[nH]2)cc1)N1CCCCC1,103,-13,-1,13,6,nt,nt,nt
O=C(CN1C(=O)/C(=C2/SC(=S)N(CCS(=O)(=O)O)C2=O)c2ccccc21)Nc1cccc(Br)c1,125,82*,87*,2,1,81*,-14,16*
Fc1ccc(CNc2nc(-c3ccccc3)nc3ccccc23)cc1,106,3,0,37,-4,nt,nt,nt
OC[C@H]1O[C@@H]2O[C@H]3[C@H](O)[C@@H](O)[C@@H](O[C@H]4[C@H](O)[C@@H](O)[C@@H](O[C@H]5[C@H](O)[C@@H](O)[C@@H](O[C@H]6[C@H](O)[C@@H](O)[C@@H](O[C@H]7[C@H](O)[C@@H](O)[C@@H](O[C@H]1[C@H](O)[C@H]2O)O[C@@H]7CO)O[C@@H]6CO)O[C@@H]5CO)O[C@@H]4CO)O[C@@H]3CO,nt,-9,nt,nt,nt,nt,nt,nt
COc1cc(/C=N/NC(=O)c2cccc([N+](=O)[O-])c2)ccc1O,105,89*,-5,-1,-15,-14,-13,nt
CCOC(=O)N1CCN(C(=O)C2CCN(Cc3cccc(OCc4ccccc4)c3)CC2)CC1,94,-4,1,0,1,nt,nt,nt
Cc1ccc(C)c(NC(=O)CSc2sc3c(O)cc(=O)[nH]c3c2C#N)c1,97,60*,6,8,9,67*,1,11*
O=C1CCN(Cc2ccccc2)S(=O)(=O)c2ccccc21,96,68*,1,1,4,63*,-16,-21
C[C@H](CO)N1C[C@H](C)[C@@H](CN(C)C(=O)Nc2ccc(C(F)(F)F)cc2)Oc2ccc(NC(=O)Nc3ccccc3)cc2C1=O,99,12,-2,2,5,nt,nt,nt
Cc1cc(Cl)c(S(=O)(=O)N2CCCC2)cc1OCC(=O)NC1CCCCC1,103,27,0,-1,4,nt,nt,nt
CCc1ccc(NC(=O)C(=O)N/N=C(\C)CC(=O)NCc2ccc(Cl)cc2)cc1,107,80*,-2,0,-1,-3,-10,nt
Cc1ccn2cc(CCNC(=O)CC(C)(C)C)nc2c1,109,-15,-3,1,3,nt,nt,nt
CC1(C)CCC(=O)C=C1Nc1ccc(F)c(Cl)c1,97,-1,1,-2,8,nt,nt,nt
Cc1ccc(CSCC(=O)N/N=C/c2ccc(OCC(=O)Nc3ccc(C)cc3)cc2)cc1,106,112*,11,44,1,80*,-11,-29
CC1Cc2ccccc2N1CC(=O)NCc1ccccc1Cl (stereo not given),108,-8,-3,-1,2,nt,nt,nt
Cc1cc(C)n2nc(C(=O)OCC(=O)c3cc(C)n(C)c3C)nc2n1,83,52*,1,1,0,58*,-15,-2
SMILES,Pemphigus Ab inh,Scp-1 inhibitor,STEP block,LMPTP block,SUMO1 PPI mod,Scp-1 conf,MG interference,Scp-1 Tm shift
CCC1(CC)NC(=O)N(CC(=O)Nc2sc3c(c2C(N)=O)CCC3)C1=O,nt,68*,-2,17,25,61*,-8,12*
Cc1cc(NC(=O)CSc2sc3c(O)cc(=O)[nH]c3c2C#N)ccc1Br,nt,59*,8,40,13,52*,-18,17*
CCCCNC(=O)C1(C)CCCCN1C(=O)c1cc2ccccc2s1 (stereo not given),nt,nt,1,-2,-3,nt,nt,nt
CCOc1ccc(/C=C2\SC(=S)N(CCC(=O)Nc3ccccc3C(=O)O)C2=O)cc1,141,64*,3,3,8,44*,-18,18*
O=C(CCc1n[nH]c(=O)[nH]c1=O)N/N=C/c1ccco1,83,81*,38,40,31,56*,-7,-1
CCCN(CC(=O)Nc1ccccc1C)C(=O)C1CC(=O)N(Cc2ccccc2)C1 (stereo not given),96,4,2,-1,4,-3,-5,nt
Nc1nnc(CC(=O)N/N=C/c2ccc(-c3cccc(C(=O)O)c3)o2)s1,85,54*,1,-2,11,45*,-6,1
C/C(=N\NC(=O)c1ccccc1N)c1ccc(NC(=O)Cc2ccccc2)cc1,nt,-4,-2,-2,-2,nt,nt,nt
COc1cccc(CNc2nc(NC(C)C)nc3ccsc23)c1OC,nt,nt,0,46,-2,nt,nt,nt
COc1ccc(CCC(=O)OCC(=O)Nc2ccc3[nH]c(=O)[nH]c3c2)cc1,100,-5,5,0,11,nt,nt,nt
O=C(COC(=O)/C=C/c1ccco1)NCCN1C(=O)CSC1=O,99,65*,6,4,-7,29,-16,nt
